Source: PubChem BioAssay (Johns Hopkins Ion Channel Center)
KCNK9 block: KCNK9 potassium channel inhibitors, primary screen, HEK293 cells, thallium flux | AID 488922, 2010 | B-score at 10 µM | FluxOR thallium flux fluorescence; stronger effect = lower value | 1.2% of 310,000 active;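 active = ratio B-score over 3 SD below the library mean, with starting fluorescence within 5 SD of its mean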;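 also: negative B-score means less thallium flux so channel inhibition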
KCNK3 block: human KCNK3 channel inhibitors, primary screen, CHO cells, FluxOR thallium flux, B-score. Potassium channel subfamily K member 3 (Homo sapiens), O14649. FluxOR fluorescence; stronger effect = lower value. B-score at 10 µM. 0.84% of 340,000 active;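 active = B-score under library mean minus 4 SD, starting fluorescence ratio at most library mean plus 5 SD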;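 also: more negative B-score means stronger inhibition of thallium flux through KCNK3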
KCNQ1 act: potentiators or activators of KCNQ1 channel, primary screen, cell-based, thallium flux, high-throughput; Potassium voltage-gated channel subfamily KQT member 1 (Homo sapiens), P51787; CHO-K1 KCNQ1, thallium flux FluxOR fluorescence; stronger effect = higher value; B-score at 10 µM; 0.35% of 310,000 active; AID 2648, 2010;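 active = fluorescence ratio B-score, a plate-corrected score, at least three library SD, with initial intensity B-score within 5 SD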
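Material: CHO-K1 cells stably expressing KCNQ1. Medium: assay buffer for compound exposure, DMSO matched across wells. Reagent: K+/Tl+ depolarizing stimulus. Compound dosing: single-concentration screen. Times: 37 °C overnight plating, 90-min dark dye load, 20-min compound pretreatment. Technique: FluxOR Tl+ flux fluorescence.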
KCNQ1 inh: inhibitors of human KCNQ1 channel, primary screen, cell-based, thallium flux, high-throughput | Potassium voltage-gated channel subfamily KQT member 1 (Homo sapiens), P51787 | CHO-K1 KCNQ1, FluxOR thallium flux fluorescence; stronger effect = higher value | 1.3% of 310,000 active | B-score at 10 µM;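 active = compounds whose thallium flux B-score, printed positive for inhibition, exceeds three library SD while starting fluorescence stays within three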;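 also: channel opened by potassium depolarization with thallium stimulus after 20 min compound exposure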
hERG rescue: hERG rescue from dofetilide block, primary screen, cell-based, CHO-hERG, FluxOR thallium flux, dofetilide IC70; Voltage-gated inwardly rectifying potassium channel KCNH2 (Homo sapiens), Q12809; dofetilide IC70 present; activation (rescue from dofetilide block), less the hit threshold, % at 10 µM; 0.51% of 310,000 active; AID 1511, 2009;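 active = activation above the mean of controls blocked by dofetilide plus 5 SD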;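 also: thallium influx through hERG after potassium depolarization seen as dye fluorescence rise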
Target sequence (Q12809 whole entry, looked up): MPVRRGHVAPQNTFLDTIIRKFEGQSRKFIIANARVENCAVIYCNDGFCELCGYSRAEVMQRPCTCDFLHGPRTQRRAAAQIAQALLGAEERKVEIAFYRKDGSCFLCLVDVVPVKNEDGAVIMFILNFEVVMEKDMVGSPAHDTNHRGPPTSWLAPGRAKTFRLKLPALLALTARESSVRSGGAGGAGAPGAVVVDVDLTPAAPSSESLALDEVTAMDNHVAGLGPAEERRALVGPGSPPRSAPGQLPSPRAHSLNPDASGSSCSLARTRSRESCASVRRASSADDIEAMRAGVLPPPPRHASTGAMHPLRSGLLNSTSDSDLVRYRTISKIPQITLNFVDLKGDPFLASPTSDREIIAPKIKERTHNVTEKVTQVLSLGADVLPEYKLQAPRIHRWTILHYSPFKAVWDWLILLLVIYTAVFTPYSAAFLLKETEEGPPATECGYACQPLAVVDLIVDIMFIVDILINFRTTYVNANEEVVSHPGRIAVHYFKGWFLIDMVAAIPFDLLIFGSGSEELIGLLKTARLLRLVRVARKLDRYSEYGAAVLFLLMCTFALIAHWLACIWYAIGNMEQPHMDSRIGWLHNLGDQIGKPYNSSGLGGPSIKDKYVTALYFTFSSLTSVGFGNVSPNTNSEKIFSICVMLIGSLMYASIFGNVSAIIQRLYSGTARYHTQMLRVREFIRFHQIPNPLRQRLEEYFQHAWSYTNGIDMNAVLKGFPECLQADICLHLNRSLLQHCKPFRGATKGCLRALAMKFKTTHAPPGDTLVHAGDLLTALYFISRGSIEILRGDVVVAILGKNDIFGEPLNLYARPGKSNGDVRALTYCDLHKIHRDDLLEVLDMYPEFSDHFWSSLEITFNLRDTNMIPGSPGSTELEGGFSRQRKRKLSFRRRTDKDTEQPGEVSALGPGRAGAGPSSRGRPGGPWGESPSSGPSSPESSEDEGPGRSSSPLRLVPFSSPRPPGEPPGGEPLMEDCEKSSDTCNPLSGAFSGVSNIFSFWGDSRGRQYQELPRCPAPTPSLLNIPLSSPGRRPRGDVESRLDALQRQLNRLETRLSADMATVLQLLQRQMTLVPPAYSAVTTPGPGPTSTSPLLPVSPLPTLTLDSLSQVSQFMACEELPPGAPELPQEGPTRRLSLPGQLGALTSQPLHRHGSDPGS
* hit, by the source's call. An excerpt weighted towards active compounds, which were near 3.1% of everything screened.

Results for CCOc1ccc(N(CC(=O)Nc2cccc(F)c2)S(=O)(=O)c2c(C)noc2C)cc1 ?
KCNK9 block: inactive; KCNK3 block: inactive; KCNQ1 act: inactive; KCNQ1 inh: inactive; hERG rescue: -5

Results for CSc1ccc(C(=O)C2CCCN(C(=O)CCCn3cncn3)C2)cc1 (stereo unspecified) ?
KCNK9 block: inactive; KCNK3 block: inactive; KCNQ1 act: inactive; KCNQ1 inh: inactive; hERG rescue: -5

What do the screens show for `c1cncc(C(c2nnnn2C2CCCC2)N2CCCC2)c1` (stereo unspecified)?
KCNK9 block: inactive; KCNK3 block: inactive; KCNQ1 act: inactive; KCNQ1 inh: inactive; hERG rescue: -4

Results for O=C(COc1ccccc1)NCC(=O)N/N=C/c1ccc(Br)cc1 ?
KCNK9 block: inactive; KCNK3 block: inactive; KCNQ1 act: inactive; KCNQ1 inh: inactive; hERG rescue: -7

What do the screens show for `Cc1ccccc1NC(=O)OCc1ccccc1`?
KCNK9 block: inactive; KCNK3 block: inactive; KCNQ1 act: inactive; KCNQ1 inh: inactive; hERG rescue: -5

Results for CC(C)(C)Cc1nnc(NC(=O)c2ccco2)s1 ?
KCNK9 block: inactive; KCNK3 block: inactive; KCNQ1 act: inactive; KCNQ1 inh: inactive; hERG rescue: 18*

What do the screens show for `CCOC(=O)CNC(=O)CN1CCCN(S(=O)(=O)c2ccc(Br)s2)CC1`?
KCNK3 block: inactive

Results for CCCCn1c(=O)nc2n(-c3ccccc3C)c3ccccc3cc-2c1=O ?
KCNK9 block: inactive; KCNK3 block: inactive; KCNQ1 act: 11*; KCNQ1 inh: inactive; hERG rescue: -12

Results for c1ccc2c(c1)oc1c(N3CCN(Cc4ccc5c(c4)OCO5)CC3)ncnc12 ?
KCNK9 block: inactive; KCNK3 block: -9.5*; KCNQ1 act: inactive; KCNQ1 inh: inactive; hERG rescue: -17

Results for C=CCN1C(=O)/C(=C2/Sc3ccc(OC)cc3N2CC)SC1=S ?
KCNK9 block: inactive; KCNK3 block: inactive; KCNQ1 act: inactive; KCNQ1 inh: 6*; hERG rescue: -4

Results for Cc1cc(OC(F)F)ccc1NC(=O)Nc1ccc([N+](=O)[O-])cc1 ?
KCNK9 block: inactive; KCNK3 block: inactive; KCNQ1 act: inactive; KCNQ1 inh: 6*; hERG rescue: -11

Results for CCc1cc(=O)oc2cc(C)cc(OC(C)C(=O)NCCCn3ccnc3)c12 (stereo unspecified) ?
KCNK9 block: inactive; KCNK3 block: inactive; KCNQ1 act: inactive; KCNQ1 inh: inactive; hERG rescue: -7

What do the screens show for `COc1ccc(Cl)cc1C(=O)NCCN(C)C`?
KCNK9 block: inactive; KCNK3 block: inactive; KCNQ1 act: inactive; KCNQ1 inh: inactive; hERG rescue: 6.8*

Results for C=CCn1c(SCC(=O)Nc2cc(C)on2)nc2sc(C)c(C)c2c1=O ?
KCNK9 block: inactive; KCNK3 block: inactive; KCNQ1 act: inactive; KCNQ1 inh: inactive; hERG rescue: -12

How did COc1cc2c(=O)n(CCC(=O)NCC3CCCO3)c(=O)n(CC(=O)Nc3ccc(C)cc3)c2cc1OC (stereo unspecified) do in these assays?
KCNK9 block: inactive; KCNK3 block: inactive; KCNQ1 act: inactive; KCNQ1 inh: inactive; hERG rescue: -7

How did Cc1ccccc1N(C(=O)c1cccs1)c1nc2ccccc2s1 do in these assays?
KCNK9 block: inactive; KCNK3 block: inactive; KCNQ1 act: inactive; KCNQ1 inh: 7*; hERG rescue: -7

What do the screens show for `CCCC1=NN2C(=N)/C(=C\c3cc(C)n(Cc4ccccc4)c3C)C(=O)N=C2S1`?
KCNK9 block: inactive; KCNK3 block: inactive; KCNQ1 act: inactive; KCNQ1 inh: inactive; hERG rescue: -4

What do the screens show for `O=C(CCc1ccccc1)Nc1ccc(S(=O)(=O)NC2=NCCCCC2)cc1`?
KCNK3 block: inactive

How did CSc1ccc(CNC(=O)Cc2ccc(NC(=O)C3=C(C)OCCS3)cc2)cc1 do in these assays?
KCNK9 block: inactive; KCNK3 block: inactive; KCNQ1 act: inactive; KCNQ1 inh: inactive; hERG rescue: -2

How did CC1=CC(=O)O[C@@H]1[C@@]1(C)C[C@H]2OC(=O)C[C@H]3[C@@H](C)C(=O)C(O)=C1[C@@]23CO do in these assays?
KCNK9 block: inactive; KCNK3 block: inactive; KCNQ1 act: inactive; KCNQ1 inh: inactive; hERG rescue: -5

How did CCOc1ccc(S(=O)(=O)N2CCN(C(=O)Cc3n[nH]c(=O)c4ccccc34)CC2)cc1 do in these assays?
KCNK3 block: inactive

How did Cc1cccc(C2C3=C(Nc4[nH]n(-c5ccccc5)c(=O)c42)c2ccccc2C3=O)c1 (stereo unspecified) do in these assays?
KCNK9 block: -7.5*; KCNK3 block: inactive; KCNQ1 act: inactive; KCNQ1 inh: inactive; hERG rescue: -23

What do the screens show for `CSC(=NS(=O)(=O)c1ccc(N)cc1)NS(=O)(=O)c1cccs1`?
KCNK3 block: inactive

How did O=C(c1ccccc1)c1coc2ccc(O)c(CN3CCOCC3)c12 do in these assays?
KCNK9 block: inactive; KCNK3 block: inactive; KCNQ1 act: inactive; KCNQ1 inh: inactive; hERG rescue: -6

Results for CCc1ccc(OCc2nnc(-c3ccccc3Br)o2)cc1 ?
KCNK3 block: -9.3*

How did Oc1ccc2ccccc2c1N=Nc1ccccn1 do in these assays?
KCNK9 block: -7.3*; KCNK3 block: inactive; KCNQ1 act: inactive; KCNQ1 inh: inactive; hERG rescue: -6

Results for N#CC1=C(N)C(C#N)(C#N)[C@H](c2ccoc2)[C@H]2CN(Cc3ccccc3)CC=C12 ?
KCNK9 block: -8.8*; KCNK3 block: inactive; KCNQ1 act: inactive; KCNQ1 inh: inactive; hERG rescue: -30

What do the screens show for `COc1ccc(CCNC(=O)c2ccn[nH]2)cc1OC`?
KCNK9 block: inactive; KCNK3 block: inactive; KCNQ1 act: inactive; KCNQ1 inh: inactive; hERG rescue: -13

Results for CCN(C(=O)c1ccc(C(C)(C)C)cc1)c1nnc(Cn2nnc3ccccc32)s1 ?
KCNK9 block: inactive; KCNK3 block: inactive; KCNQ1 act: inactive; KCNQ1 inh: 7*; hERG rescue: -21

How did CC1CCN(c2nc(Cl)nc(Nc3ccc([N+](=O)[O-])cc3)n2)CC1 do in these assays?
KCNK9 block: inactive; KCNK3 block: inactive; KCNQ1 act: inactive; KCNQ1 inh: 8*; hERG rescue: -5

Results for COc1ccccc1NS(=O)(=O)c1ccc(C)c(NC(=O)C2CCCO2)c1 (stereo unspecified) ?
KCNK3 block: inactive
